The values that follow come from publication PMC9066701 (RSC Advances, 2019).

Read-outs that look alike come from different tables or passages of the source.

Series [1] concerns HepG-2 cells. As to the kind of experiment: Mitochondrial membrane potential by JC-1 staining. The class given is cell-based, human. The conditions noted are these: HepG-2, 30 μM, 48 hours, negative control 5.42.
Series [2] concerns MCF-7 human breast carcinoma cell line. The experiment in a line: MTT cytotoxicity assay, MCF-7. Format: cell-based. Conditions: read-out: IC50 MCF-7. Put shortly:
(§1)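 Adherent cells kept in DMEM with 10% FBS at 37 °C, 5% CO2, seeded at 5 × 10^3 cells per well and left overnight. Test compound in DMF diluted in medium (DMF final < 0.4%) for 48 h at 37 °C. MTT (5 mg mL−1) added for 4 h, formazan dissolved in DMSO, A570 read. IC50 from % inhibition versus log concentration; cisplatin run as reference.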

The subject of series [3] is BGC803 human gastric cancer cell line. As to the kind of experiment: MTT cytotoxicity assay, BGC803. The conditions noted are these: read-out: IC50 BGC803. Format: cell-based. Put shortly: as §1
In series [4] the test system is NCI-H460 large cell lung cancer cell line. As to the kind of experiment: MTT cytotoxicity assay, NCI-H460. Format: cell-based. The conditions noted are these: read-out: IC50 NCI-H460. In short, it runs like this:
as §1

In series [5] the test system is HepG-2 human hepatocellular carcinoma cell line. As to the kind of experiment: MTT cytotoxicity assay, HepG-2. The class given is cell-based. The conditions noted are these: read-out: IC50 HepG-2. Put shortly:
as §1

Series [6] has as its system HepG-2 cells. As to the kind of experiment: Annexin V-FITC/PI apoptosis assay by flow cytometry. The class given is cell-based, human. The conditions noted are these: HepG-2, 50 μM, 24 hours.
The test system of series [7] is SGC7901/CDDP cisplatin-resistant gastric cancer cell line. As to the kind of experiment: MTT cytotoxicity assay, SGC7901/CDDP. The class given is cell-based. Conditions: read-out: IC50 SGC7901/CDDP, 48 h drug exposure. Put shortly: as §1
Series [8] concerns HUVEC human umbilical vein endothelial cell line. As to the kind of experiment: MTT cytotoxicity assay, HUVEC. The conditions noted are these: read-out: IC50 HUVEC, 48 h drug exposure, normal cells. Format: cell-based. In short, it runs like this: as §1
Series [9] has as its system SGC7901 gastric cancer cell line. The experiment in a line: MTT cytotoxicity assay, SGC7901. Format: cell-based. Conditions: read-out: IC50 SGC7901, 48 h drug exposure. In short, it runs like this:
as §1

The conditions of series [10]: reported for kiteplatin; same experimental conditions; cited from earlier work.
The conditions of series [11]: PBS, 37 °C, pH 7.0; cited from earlier work.

Take `N#CC(C#N)=NNc1cccc(Cl)c1` [CCCP, carbonylcyanide-m-chlorophenylhydrazone]: the “Red-green fluorescence ratio (FL2/FL1)” value in the series on HepG-2 cells [1] turned out to be 0.04.

As for `N.N.O=C([O-])C1(C(=O)[O-])CCC1.[Pt+2]` [Carboplatin, carboplatin], the IC50 in series [2] (MTT assay, 48 h drug exposure) is 179 ± 10.6 µM; in series [3] (MTT assay, 48 h drug exposure), 77.1 ± 5.35 µM; in series [4] (MTT assay, 48 h drug exposure), 52.9 ± 4.98 µM; in [5] (MTT assay, 48 h drug exposure), 42.3 ± 2.55 µM. Moreover, the “Red-green fluorescence ratio (FL2/FL1)” value in the series with HepG-2 cells [1] turned out to be 2.56.

Take `N.N.[Cl][Pt][Cl]` [Cisplatin, cisplatin]: the “apoptotic rate (early + late)” value in the series with HepG-2 cells [6] worked out at 28.79%. The IC50 in series [2] (MTT assay, 48 h drug exposure) came to 29.2 ± 1.38 µM; in series [3] (MTT assay, 48 h drug exposure), 21.6 ± 1.35 µM; in [7], 35.6 ± 2.55 µM; in series [4] (MTT assay, 48 h drug exposure), 14.8 ± 1.35 µM; in series [8], 36.9 ± 2.23 µM; in [9], 9.96 ± 0.87 µM. The IC50 in series [5] (MTT assay, 48 h drug exposure) turned out to be 27.8 ± 2.56 µM. In addition, the “Red-green fluorescence ratio (FL2/FL1)” value in the series with HepG-2 cells [1] was 0.54.

For the molecule `O=C(O)C(Cl)Cl` [DCA, Dichloroacetate], the IC50 in [2] (Homo sapiens, MCF7, 48 h) was above 100 µM; in series [3] (Homo sapiens, BGC803, 48 h), above 100 µM; in [4] (Homo sapiens, NCI-H460, 48 h), above 100 µM; in [5] (Homo sapiens, HepG2, 48 h) it was above 100 µM. Further, the “Red-green fluorescence ratio (FL2/FL1)” value in the series with HepG-2 cells [1] stood at 4.17.

Consider `O=C1[O][Pt]2([NH][C@@H]3CCCC[C@H]3[NH]2)[O]C1=O` [Oxaliplatin, oxaliplatin], for which, in the series on HepG-2 cells [6], the “apoptotic rate (early + late)” value amounted to 21.74%. In addition, the IC50 in series [2] (MTT assay, 48 h drug exposure) amounted to 41.3 ± 3.43 µM; in series [3] (MTT assay, 48 h drug exposure) it was 29.1 ± 1.65 µM; in [7], 99.4 ± 5.23 µM; in series [4] (MTT assay, 48 h drug exposure), 13.4 ± 1.13 µM; in series [8] it was 51 ± 4.42 µM; in [9], 13.5 ± 1.55 µM. Besides, in series [5] (MTT assay, 48 h drug exposure), the IC50 was found to be 26.5 ± 2.55 µM. In addition, the “Red-green fluorescence ratio (FL2/FL1)” value in the series with HepG-2 cells [1] amounted to 0.94.

On to `NC1CCC(N)CC1.[Cl][Pt+2][Cl]` (stereo not shown) [kiteplatin], for which, in series [10], the half-life was 1 h.

As for “ct-[Pt(NH3)2(TFA)2(CBCDA)] [ct-[Pt(NH3)2(TFA)2(CBCDA)] (5)]”, in series [11], the t1/2 was 2.37 h.
